According to the M2OR odorant receptor database:
Substitutions are numbered along the chain they refer to.

Columns and labels:
Details in all cases: stereoisomer not certain
[1] = target: T1, OR6B3 (Homo sapiens) (UniProt Q8NGW1)
T1 sequence (whole entry): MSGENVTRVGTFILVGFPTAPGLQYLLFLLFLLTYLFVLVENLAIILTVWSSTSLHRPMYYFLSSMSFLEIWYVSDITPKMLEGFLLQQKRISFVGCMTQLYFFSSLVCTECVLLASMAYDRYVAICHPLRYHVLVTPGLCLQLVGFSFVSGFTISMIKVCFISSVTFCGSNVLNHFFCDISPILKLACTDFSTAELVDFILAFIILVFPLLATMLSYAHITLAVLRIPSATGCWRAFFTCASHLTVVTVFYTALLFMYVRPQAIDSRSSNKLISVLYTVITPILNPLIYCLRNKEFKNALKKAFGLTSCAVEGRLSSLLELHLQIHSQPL
Procedure, shortened: (§1)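 Whether a receptor–molecule pair is responsive (active) rests on the original authors' judgment that its measured signal was statistically different from baseline. Pairs without that judgment are non-responsive (inactive). Sources used varied assay methods, commonly transient luciferase assays in mammalian cell lines.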

[2] = target: T2, OR6C1 (Homo sapiens) (UniProt Q96RD1)
T2 sequence (whole entry): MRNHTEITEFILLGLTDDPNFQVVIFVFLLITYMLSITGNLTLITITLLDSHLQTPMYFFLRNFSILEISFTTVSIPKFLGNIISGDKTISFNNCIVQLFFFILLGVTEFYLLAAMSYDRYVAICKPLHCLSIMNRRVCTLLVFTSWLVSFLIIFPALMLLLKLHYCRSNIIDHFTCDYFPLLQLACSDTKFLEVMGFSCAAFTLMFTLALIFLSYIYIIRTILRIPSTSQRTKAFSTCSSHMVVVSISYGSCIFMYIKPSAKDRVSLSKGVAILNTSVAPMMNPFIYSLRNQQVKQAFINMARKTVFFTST
Procedure, shortened: as §1

[3] = target: T3, OR6C2 (Homo sapiens) (UniProt Q9NZP2)
T3 sequence (whole entry): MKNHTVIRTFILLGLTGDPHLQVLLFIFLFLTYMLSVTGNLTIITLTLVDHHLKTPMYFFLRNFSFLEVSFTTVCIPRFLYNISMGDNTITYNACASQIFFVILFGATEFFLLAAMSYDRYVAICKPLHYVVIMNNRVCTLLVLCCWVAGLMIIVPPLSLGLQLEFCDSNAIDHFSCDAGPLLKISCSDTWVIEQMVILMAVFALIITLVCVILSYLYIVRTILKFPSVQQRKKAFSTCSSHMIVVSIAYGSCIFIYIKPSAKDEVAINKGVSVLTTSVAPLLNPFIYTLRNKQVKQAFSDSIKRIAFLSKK
Procedure, shortened: as §1

[4] = target: T4, OR6C3 (Homo sapiens) (UniProt Q9NZP0)
T4 sequence (whole entry): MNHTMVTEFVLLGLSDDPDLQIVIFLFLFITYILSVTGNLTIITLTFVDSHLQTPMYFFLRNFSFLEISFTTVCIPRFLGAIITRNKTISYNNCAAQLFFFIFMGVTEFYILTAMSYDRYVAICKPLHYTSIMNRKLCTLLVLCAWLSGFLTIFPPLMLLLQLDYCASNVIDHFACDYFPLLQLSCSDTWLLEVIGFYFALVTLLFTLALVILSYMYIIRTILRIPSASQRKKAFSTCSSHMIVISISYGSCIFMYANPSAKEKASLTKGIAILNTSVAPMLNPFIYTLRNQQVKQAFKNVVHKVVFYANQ
Procedure, shortened: as §1

[5] = target: T5, OR6C4 (Homo sapiens) (UniProt Q8NGE1)
T5 sequence (whole entry): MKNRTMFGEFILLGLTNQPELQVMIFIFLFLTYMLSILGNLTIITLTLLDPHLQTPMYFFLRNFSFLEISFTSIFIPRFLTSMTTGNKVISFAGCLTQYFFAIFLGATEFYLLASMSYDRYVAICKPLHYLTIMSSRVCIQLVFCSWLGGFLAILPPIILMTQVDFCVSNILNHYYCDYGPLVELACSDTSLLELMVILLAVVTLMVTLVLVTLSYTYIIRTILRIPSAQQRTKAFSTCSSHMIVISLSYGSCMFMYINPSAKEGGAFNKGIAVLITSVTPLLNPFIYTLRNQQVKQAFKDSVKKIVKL
Procedure, shortened: as §1

[6] = target: T6, OR6C6 (Homo sapiens) (UniProt A6NF89)
T6 sequence (whole entry): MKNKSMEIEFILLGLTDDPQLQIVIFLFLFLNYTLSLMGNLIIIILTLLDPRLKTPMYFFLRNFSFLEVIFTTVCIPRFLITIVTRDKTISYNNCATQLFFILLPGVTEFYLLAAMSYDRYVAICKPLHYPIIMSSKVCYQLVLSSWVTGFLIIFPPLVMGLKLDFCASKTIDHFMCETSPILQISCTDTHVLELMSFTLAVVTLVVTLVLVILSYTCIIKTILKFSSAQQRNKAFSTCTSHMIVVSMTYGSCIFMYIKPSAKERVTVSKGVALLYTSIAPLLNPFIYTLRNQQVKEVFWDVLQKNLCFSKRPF
Procedure, shortened: as §1

[7] = target: T7, OR6C65 (Homo sapiens) (UniProt A6NJZ3)
T7 sequence (whole entry): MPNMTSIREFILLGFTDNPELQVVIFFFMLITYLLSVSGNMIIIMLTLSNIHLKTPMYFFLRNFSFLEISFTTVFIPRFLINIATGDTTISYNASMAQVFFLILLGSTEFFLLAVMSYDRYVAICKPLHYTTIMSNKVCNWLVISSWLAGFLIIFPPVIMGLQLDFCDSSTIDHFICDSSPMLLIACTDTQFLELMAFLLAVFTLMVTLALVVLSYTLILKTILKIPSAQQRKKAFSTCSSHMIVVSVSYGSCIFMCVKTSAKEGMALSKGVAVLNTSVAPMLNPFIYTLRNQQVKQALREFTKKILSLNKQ
Procedure, shortened: as §1

[8] = target: T8, OR6C68 (Homo sapiens) (UniProt A6NDL8)
T8 sequence (whole entry): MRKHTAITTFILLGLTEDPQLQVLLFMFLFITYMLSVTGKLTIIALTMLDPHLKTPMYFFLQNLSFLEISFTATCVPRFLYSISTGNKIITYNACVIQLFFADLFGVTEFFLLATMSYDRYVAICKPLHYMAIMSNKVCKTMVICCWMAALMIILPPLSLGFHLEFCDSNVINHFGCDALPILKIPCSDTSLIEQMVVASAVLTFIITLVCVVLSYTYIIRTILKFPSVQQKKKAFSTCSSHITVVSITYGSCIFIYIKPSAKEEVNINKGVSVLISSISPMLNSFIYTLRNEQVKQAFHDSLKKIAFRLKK
Procedure, shortened: as §1

[9] = target: T9, OR6C70 (Homo sapiens) (UniProt A6NIJ9)
T9 sequence (whole entry): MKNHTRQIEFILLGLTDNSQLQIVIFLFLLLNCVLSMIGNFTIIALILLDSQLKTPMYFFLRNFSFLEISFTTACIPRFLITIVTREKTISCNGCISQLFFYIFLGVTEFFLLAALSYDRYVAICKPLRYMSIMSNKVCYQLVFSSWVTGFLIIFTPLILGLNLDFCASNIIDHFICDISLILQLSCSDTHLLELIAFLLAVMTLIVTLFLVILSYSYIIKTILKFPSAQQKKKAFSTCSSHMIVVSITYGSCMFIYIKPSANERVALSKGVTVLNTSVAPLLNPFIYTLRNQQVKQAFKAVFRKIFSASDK
Procedure, shortened: as §1

[10] = target: T10, OR6C74 (Homo sapiens) (UniProt A6NCV1)
T10 sequence (whole entry): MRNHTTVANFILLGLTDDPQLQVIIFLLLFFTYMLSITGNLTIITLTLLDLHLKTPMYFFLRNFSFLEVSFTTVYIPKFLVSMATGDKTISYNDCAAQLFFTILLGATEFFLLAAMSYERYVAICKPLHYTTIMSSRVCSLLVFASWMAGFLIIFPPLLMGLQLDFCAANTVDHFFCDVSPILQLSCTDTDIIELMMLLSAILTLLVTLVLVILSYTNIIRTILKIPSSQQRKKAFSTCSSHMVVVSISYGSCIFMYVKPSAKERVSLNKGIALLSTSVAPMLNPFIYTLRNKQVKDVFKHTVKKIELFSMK
Procedure, shortened: as §1

[11] = target: T11, OR6C75 (Homo sapiens) (UniProt A6NL08)
T11 sequence (whole entry): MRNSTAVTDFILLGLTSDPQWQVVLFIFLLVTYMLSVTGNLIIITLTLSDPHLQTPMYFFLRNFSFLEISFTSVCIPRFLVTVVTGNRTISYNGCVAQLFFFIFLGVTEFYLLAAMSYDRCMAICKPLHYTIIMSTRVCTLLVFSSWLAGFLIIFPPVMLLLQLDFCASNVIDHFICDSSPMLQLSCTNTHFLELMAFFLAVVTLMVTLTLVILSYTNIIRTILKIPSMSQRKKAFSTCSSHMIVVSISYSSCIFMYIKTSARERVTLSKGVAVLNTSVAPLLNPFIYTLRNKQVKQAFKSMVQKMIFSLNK
Procedure, shortened: as §1

[12] = target: T12, OR6C76 (Homo sapiens) (UniProt A6NM76)
T12 sequence (whole entry): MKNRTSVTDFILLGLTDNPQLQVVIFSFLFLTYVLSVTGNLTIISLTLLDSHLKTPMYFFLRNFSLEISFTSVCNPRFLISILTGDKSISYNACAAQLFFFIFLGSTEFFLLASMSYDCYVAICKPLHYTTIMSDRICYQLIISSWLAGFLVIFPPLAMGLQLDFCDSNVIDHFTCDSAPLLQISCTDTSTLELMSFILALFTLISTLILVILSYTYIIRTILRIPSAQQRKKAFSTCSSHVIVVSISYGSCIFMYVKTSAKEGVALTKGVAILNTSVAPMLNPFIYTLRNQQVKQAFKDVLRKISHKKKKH
Procedure, shortened: as §1

[13] = target: T13, OR6F1 (Homo sapiens) (UniProt Q8NGZ6)
T13 sequence (whole entry): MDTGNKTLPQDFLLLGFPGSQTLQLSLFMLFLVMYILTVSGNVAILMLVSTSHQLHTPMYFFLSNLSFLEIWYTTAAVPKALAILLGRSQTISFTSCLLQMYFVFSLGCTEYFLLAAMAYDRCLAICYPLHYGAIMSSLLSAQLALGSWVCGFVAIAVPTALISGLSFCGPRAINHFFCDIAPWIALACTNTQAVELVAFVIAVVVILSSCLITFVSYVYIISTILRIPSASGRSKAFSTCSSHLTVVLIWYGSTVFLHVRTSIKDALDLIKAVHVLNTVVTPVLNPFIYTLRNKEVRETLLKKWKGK
Procedure, shortened: as §1

[14] = target: T14, OR6J1 (Homo sapiens) (UniProt Q8NGC5)
T14 sequence (whole entry): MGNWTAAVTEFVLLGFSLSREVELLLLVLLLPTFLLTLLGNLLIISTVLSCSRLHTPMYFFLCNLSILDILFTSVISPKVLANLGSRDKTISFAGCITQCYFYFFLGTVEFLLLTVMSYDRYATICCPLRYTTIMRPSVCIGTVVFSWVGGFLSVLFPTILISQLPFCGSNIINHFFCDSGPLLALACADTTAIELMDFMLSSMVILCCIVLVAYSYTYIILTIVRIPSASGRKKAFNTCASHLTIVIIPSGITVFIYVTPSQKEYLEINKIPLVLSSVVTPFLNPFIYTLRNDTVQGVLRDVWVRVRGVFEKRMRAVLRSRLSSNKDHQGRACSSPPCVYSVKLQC
Procedure, shortened: as §1

[15] = target: T15, OR6K2 (Homo sapiens) (UniProt Q8NGY2)
T15 sequence (whole entry): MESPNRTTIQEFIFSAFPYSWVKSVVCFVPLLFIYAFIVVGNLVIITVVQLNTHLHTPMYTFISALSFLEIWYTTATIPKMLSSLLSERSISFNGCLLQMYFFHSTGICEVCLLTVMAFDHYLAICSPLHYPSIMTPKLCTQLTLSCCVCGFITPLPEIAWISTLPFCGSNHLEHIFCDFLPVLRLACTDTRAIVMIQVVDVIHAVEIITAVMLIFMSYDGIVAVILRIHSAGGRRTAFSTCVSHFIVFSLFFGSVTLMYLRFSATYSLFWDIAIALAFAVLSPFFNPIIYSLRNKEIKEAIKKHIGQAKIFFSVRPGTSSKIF
Procedure, shortened: as §1

[16] = tested on: T16, OR6B3 T48I R131C
T16 sequence (whole entry): T1 sequence (whole entry) with T48I, R131C
Procedure, shortened: as §1

[17] = tested on: T17, OR6C1 C130Y H165D V246I
T17 sequence (whole entry): T2 sequence (whole entry) with C130Y, H165D, V246I
Procedure, shortened: as §1

[18] = tested on: T18, OR6C4
T18 sequence (whole entry): T5 sequence (whole entry) with I37V
Procedure, shortened: as §1

[19] = tested on: T19, OR6C6 M6I
T19 sequence (whole entry): T6 sequence (whole entry) with M6I
Procedure, shortened: as §1

[20] = target: T20, OR6J1 (Homo sapiens) (UniProt Q8NGC5); remark: listed apart in the source
T20 sequence (whole entry): T14 sequence (whole entry) with P250S
Procedure, shortened: as §1

Measured: odorant receptor agonist call;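 further: active if original authors judged signal statistically different from baseline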

CCCCCC(S)C(C)CO (stereo not drawn)
not listed: [16] | [17] | [18] | [19] | [20]
inactive: all other assays above

CC1=NC(C)C(C)S1 (stereo not drawn)
not listed: [14]
inactive: all other assays above

CCCCC(S)C(C)CO (stereo not drawn)
not listed: [16] | [17] | [18] | [19] | [20]
inactive: all other assays above

CCCCCCC=CCCC=O
not listed: [20]
inactive: all other assays above
